# Experimental data: ChEMBL document CHEMBL4765423, “Antikinetoplastid SAR study in 3-nitroimidazopyridine series: Identification of a novel non-genotoxic and potent anti-T. b. brucei hit-compound with improved pharmacokinetic properties” (Eur J Med Chem, 2020)
# Legend:
# [1] = Cytotoxicity against human HepG2 cells assessed as reduction in cell viability after 72 hrs by MTT assay; assay type: cell-based
# How it was run: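 MTT was applied at 0.5 mg/mL for 2 h, formazan was dissolved in DMSO, and absorbance read at 570 nm with a 630 nm reference. Doxorubicin was the positive control. CC50 was taken from the dose-response curve, as the mean of three experiments.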
# [2] = tested on: Leishmania donovani; assay: Antileishmanial activity against Leishmania donovani MHOM/IN/00/DEVI promastigotes assessed as inhibition of parasitic metabolic activity measured after 72 hrs by MTT assay; assay type: functional, organism-based
# How it was run: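 Log-phase promastigotes at 10⁶/mL were grown in Schneider's medium with 20% FCS at 27 °C. Compound was added from DMSO stock (final <0.5% v/v), in duplicate, for 72 h. Metabolic activity was read by MTT (4 h, 27 °C) and absorbance at 570 nm. EC50 came from non-linear dose-response regression, as the mean of ≥3 independent experiments.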
# [3] = Selectivity index, ratio of CC50 for human HepG2 cells to EC50 for antileishmanial activity against Leishmania donovani MHOM/IN/00/DEVI promastigotes; assay type: toxicity; conditions: read-out: Ratio CC50/EC50
# [4] = tested on: Leishmania infantum; assay: Antileishmanial activity against Leishmania infantum MHOM/MA/67/ITMAP-263 axenic amastigotes assessed as inhibition of parasitic metabolic activity incubated for 48 hrs by steady Glow reagent based luminescence assay; assay type: functional, organism-based; conditions: MHOM/MA/67/ITMAP-263, 48 h
# How it was run: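 Luciferase-expressing promastigotes were acidified (pH 5.4, 24 h, 24 °C) and then held 24 h at 37 °C to give axenic amastigotes. These were used at 2×10⁶/mL with compound (DMSO <0.5%), in duplicate, for 48 h at 37 °C. Luciferase luminescence was read. EC50 came from non-linear regression, as the mean of three independent experiments.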
# [5] = Selectivity index, ratio of CC50 for human HepG2 cells to EC50 for antileishmanial activity against Leishmania infantum MHOM/MA/67/ITMAP-263 axenic amastigotes; assay type: toxicity; conditions: read-out: Ratio CC50/EC50
# [6] = tested on: Trypanosoma brucei brucei; assay: Antitrypanosomal activity against bloodstream form Trypanosoma brucei brucei AnTat 1.9 trypomastigotes assessed as reduction in parasite viability incubated for 69 hrs by Alamar Blue dye based assay; assay type: functional, organism-based; conditions: AnTat 1.9, 69 h
# How it was run: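 BSF parasites were cultured in MEM/Baltz medium with 20% heat-inactivated horse serum, mercaptoethanol, L-cysteine and bathocuproine, at 37 °C and 5% CO₂. Cells were seeded at 2000 parasites/100 µL with compound from DMSO, in duplicate, for 69 h. Alamar Blue was added for 5 h and fluorescence read (ex 530/em 590 nm). EC50 came from non-linear regression over three independent experiments.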
# [7] = Selectivity index, ratio of CC50 for human HepG2 cells to EC50 for Trypanosoma brucei brucei trypomastigotes AnTat 1.9; assay type: toxicity; conditions: read-out: Ratio CC50/EC50
# [8] = tested on: Trypanosoma brucei brucei; assay: Antitrypanosomal activity against blood stream form of wild type Trypanosoma brucei brucei S427 trypomastigotes assessed as inhibition of parasite growth; assay type: functional, organism-based
# How it was run: (§1)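 Bloodstream-form single marker S427 (T7RPOL TETR NEO) grown at 37 °C in HMI9-T with 2.5 µg/mL G418. The NTR1-overexpressing line is additionally kept in 2.5 µg/mL phleomycin and induced with 1 µg/mL tetracycline 48 h before testing.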
# [9] = tested on: Trypanosoma brucei brucei; assay: Antitrypanosomal activity against blood stream form of Trypanosoma brucei brucei S427 trypomastigotes overexpressing NTR1 assessed as inhibition of parasite growth; assay type: functional, organism-based; how it was run: as §1
# [10] = tested on: Trypanosoma brucei brucei; assay: Selectivity index, ratio of EC50 for antitrypanosomal activity against blood stream form of wild type Trypanosoma brucei brucei S427 trypomastigotes to EC50 for antitrypanosomal activity against blood stream form of Trypanosoma brucei brucei S427 trypomastigotes overexpressing NTR1; assay type: functional
# [11] = tested on: Trypanosoma brucei brucei; assay: Potency index, ratio of nifurtimox EC50 to compound EC50 for antitrypanosomal activity against blood stream form of wild type Trypanosoma brucei brucei S427 trypomastigotes; assay type: functional
# [12] = target: Albumin (Homo sapiens, UniProt P02768); assay: Binding affinity to human albumin incubated for 4 hrs by LC-MS analysis; assay type: ADME; conditions: read-out: PB (converted)
# [13] = Microsomal stability in CD-1 mouse liver microsomes assessed as half life in presence of NADP measured up to 40 mins by LC-MS analysis; assay type: ADME, Microsome
# How it was run: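 Compound was incubated in duplicate with female CD-1 mouse microsomes at 37 °C in 50 mM phosphate, pH 7.4. An NADP-regenerating system was present (MgCl₂ 5 mM, NADP 1 mM, G6PDH 0.4 U/mL, G6P 5 mM).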
# [14] = Thermodynamic solubility of the compound in phosphate buffer at pH 7.4 incubated for 24 hrs under shaking condition by shake flask method; assay type: physicochemical; conditions: read-out: Therm_solubility
# How it was run: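 The miniaturized shake-flask method used 20 mM DMSO stock diluted into phosphate buffer at pH 7.4 (n = 4). Tubes were shaken 24 h at room temperature and centrifuged. Supernatant was mixed 1:1 with acetonitrile and quantified by UV, with calibration at 370 nm.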
# [15] = Permeability of the compound in pH 7.4 Prisma HT buffer at 100 uM incubated for 4 hrs by PAMPA-BBB assay method
# [16] = Cmax in Swiss mouse at 100 mg/kg, po by LC-MS/MS analysis; assay type: ADME, organism-based; parameters: route oral, dose 100 mg/kg; conditions: in vivo
# How it was run: (§2)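 Mice were given oral doses of 100 mg/kg. Plasma Cmax, Tmax, half-life, AUC0-inf and clearance were derived from this.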
# [17] = Tmax in Swiss mouse at 100 mg/kg, po by LC-MS/MS analysis; assay type: ADME, organism-based; conditions: in vivo; how it was run: as §2
# [18] = Half life in Swiss mouse at 100 mg/kg, po by LC-MS/MS analysis; assay type: ADME, organism-based; conditions: in vivo; how it was run: as §2
# [19] = AUC (0 to infinity) in Swiss mouse at 100 mg/kg, po by LC-MS/MS analysis; assay type: ADME, organism-based; parameters: time infinity, route oral, dose 100 mg/kg; conditions: in vivo; how it was run: as §2
# [20] = Clearance in Swiss mouse at 100 mg/kg, po by LC-MS/MS analysis; assay type: ADME, organism-based; conditions: in vivo; how it was run: as §2
# [21] = Toxicity in orally dosed Swiss mouse administered once daily for 5 days; assay type: organism-based; conditions: in vivo, po, time 5 day
# How it was run: (§3)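 Four mice received compound at 100 mg/kg by oral gavage once daily for 5 days, followed by a follow-up period.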
# [22] = Toxicity in Swiss mouse assessed as lesions on kidney at 100 mg/kg, po administered once daily for 5 days; assay type: organism-based; conditions: in vivo, 120 h, time 5 day; how it was run: as §3
# [23] = Toxicity in Swiss mouse assessed as lesions on liver at 100 mg/kg, po administered once daily for 5 days; assay type: organism-based; conditions: in vivo, 120 h, time 5 day; how it was run: as §3
# [24] = Toxicity in Swiss mouse assessed as lesions on brain at 100 mg/kg, po administered once daily for 5 days; assay type: organism-based; conditions: in vivo, 120 h, time 5 day; how it was run: as §3
# [25] = Toxicity in Swiss mouse assessed as lesions on heart at 100 mg/kg, po administered once daily for 5 days; assay type: organism-based; conditions: in vivo, 120 h, time 5 day; how it was run: as §3
# [26] = Toxicity in Swiss mouse assessed as lesions on lung at 100 mg/kg, po administered once daily for 5 days; assay type: organism-based; conditions: in vivo, 120 h, time 5 day; how it was run: as §3
# [27] = tested on: CHO-K1; assay: Genotoxicity in CHOK1 cells assessed as increase in micronucleated cells at 0.01 to 0.5 mM in presence or absence of S9 fraction measured after 3 hrs by Giemsa staining based micronucleus assay; assay type: toxicity, cell-based, Cricetulus griseus; conditions: chinese hamster, cho-k1, 3 h, 500 µM, dose 0.01-0.5 mM
# How it was run: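 CHO-K1 cells in McCoy's 5A were exposed 3 h to 0.01–0.5 mM compound, with or without 10% S9 mix, in duplicate. Cells then received cytochalasin B (3 µg/mL) for 21 h and were methanol-fixed and Giemsa-stained. Micronuclei were scored in 1000 binucleated cells per well, and CBPI and cytostasis were also determined. A χ² test was run against the negative control.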
# [28] = tested on: HepG2; assay: Genotoxicity in human HepG2 cells assessed as induction of DNA damage at 5 to 20 uM incubated for 2 to 72 hrs by alkaline comet assay; assay type: toxicity, cell-based; conditions: hepg2, 20 µM, dose lower 5 µM, time lower 2 hrs, dose upper 20 µM, time upper 72 hrs
# How it was run: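 HepG2 cells were exposed to 5, 10 and 20 µM compound for 2, 24 or 72 h. Methyl methanesulfonate was the positive control, and read-out was % DNA in tail.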
# [29] = Aqueous solubility of compound; assay type: physicochemical; conditions: buffer
# [30] = Electrochemical behavior of the compound assessed as redox potential corrected toward normal hydrogen electrode by cyclic voltammetry
# [31] = tested on: Leishmania donovani; assay: Antileishmanial activity against Leishmania donovani amastigotes infected in human THP1 cells assessed as reduction in parasite infection treated with compound at 24 hrs post infection and measured after 120 hrs by Giemsa staining-based assay; assay type: functional, organism-based; conditions: THP-1
# How it was run: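 THP-1 cells were differentiated with PMA (50 ng/mL, 48 h). They were infected 10:1 with promastigotes acidified at pH 5.4, for 24 h. Compound was added (DMSO <0.5%), in duplicate, and cells were incubated 120 h at 37 °C, 5% CO₂. Cells were methanol-fixed and Giemsa-stained, and ≥200 cells were counted for % infected macrophages. IC50 came from regression, as the mean of ≥3 experiments.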
# Chain of Albumin (P02768 whole entry): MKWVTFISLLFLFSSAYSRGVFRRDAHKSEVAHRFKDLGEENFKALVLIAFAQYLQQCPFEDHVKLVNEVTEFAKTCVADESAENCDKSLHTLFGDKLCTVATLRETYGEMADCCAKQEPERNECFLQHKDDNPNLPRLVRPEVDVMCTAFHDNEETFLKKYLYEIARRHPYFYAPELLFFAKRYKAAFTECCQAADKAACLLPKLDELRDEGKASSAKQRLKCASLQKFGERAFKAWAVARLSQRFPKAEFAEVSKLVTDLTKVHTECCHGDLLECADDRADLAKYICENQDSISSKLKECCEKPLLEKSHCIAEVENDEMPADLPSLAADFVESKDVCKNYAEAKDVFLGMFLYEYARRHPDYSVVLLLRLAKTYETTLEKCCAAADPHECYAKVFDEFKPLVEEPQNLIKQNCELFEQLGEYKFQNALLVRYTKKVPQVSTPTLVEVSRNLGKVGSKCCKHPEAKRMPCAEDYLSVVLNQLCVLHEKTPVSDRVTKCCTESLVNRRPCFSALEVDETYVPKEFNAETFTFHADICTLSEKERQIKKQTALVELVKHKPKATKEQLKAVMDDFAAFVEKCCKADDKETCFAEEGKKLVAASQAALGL
smiles,measurement,setting,value
CS(=O)(=O)Cc1nc2c(Br)cc(Cl)cn2c1[N+](=O)[O-],CC50 at 72 h,[1],45 µM
same,EC50,[2],5700 nM
same,selectivity ratio,[3],7.9
same,EC50,[4],> 25000 nM
same,selectivity ratio,[5],< 1.8
same,EC50,[6],17 nM
same,selectivity ratio,[7],2650
same,EC50,[8],65 nM
same,EC50,[9],16 nM
same,Ratio EC50,[10],4
same,Ratio EC50,[11],30
same,fraction unbound at 4 h,[12],0.231
same,half-life,[13],> 40 min
same,solubility thermodynamic at 24 h,[14],25.8 µM
same,"Papp at 4 h, 100 µM",[15],8.42 ×10⁻⁶ cm/s
same,Cmax,[16],741 ng/mL
same,Tmax,[17],5 h
same,half-life,[18],462 min
same,AUC(0-inf),[19],7060 ng·h/mL
same,CL/F,[20],0.0085 mL/min
same,NOAEL at 120 h,[21],100 mg/kg/day
same,Activity,[22],Non-Toxic
same,Activity,[23],Non-Toxic
same,Activity,[24],Non-Toxic
same,Activity,[25],Non-Toxic
same,Activity,[26],Non-Toxic
same,Activity,[27],Non-Toxic
same,Activity,[28],Non-Toxic
same,solubility,[29],Soluble
same,Activity,[30],-0.6 V
O=[N+]([O-])c1c(CS(=O)(=O)C2CCCCC2)nc2c(Sc3ccc(Cl)cc3)cc(Cl)cn12,CC50 at 72 h,[1],> 31.2 µM
same,EC50,[2],1900 nM
same,selectivity ratio,[3],> 16.4
same,EC50,[4],1600 nM
same,selectivity ratio,[5],> 19.5
same,EC50,[6],1500 nM
same,selectivity ratio,[7],> 20.8
same,EC50,[31],> 10 µM
O=[N+]([O-])c1c(CS(=O)(=O)c2cccnc2)nc2c(Sc3ccc(Cl)cc3)cc(Cl)cn12,CC50 at 72 h,[1],> 31.2 µM
same,EC50,[2],500 nM
same,selectivity ratio,[3],> 62.4
same,EC50,[4],800 nM
same,selectivity ratio,[5],> 39
same,EC50,[6],1200 nM
same,selectivity ratio,[7],> 26
same,EC50,[31],> 10 µM
Cn1c(=O)c2[nH]cnc2n(C)c1=O.O [THEOPHYLLINE],"Papp at 4 h, 100 µM",[15],0.47 ×10⁻⁶ cm/s
